Test results from ChEMBL document CHEMBL1129593, “Halogenated mazindol analogs as potential inhibitors of the cocaine binding site at the dopamine transporter” (J Med Chem, 1996).

Key:
[1] = target: T1, Sodium-dependent dopamine transporter (Rattus norvegicus, UniProt P23977); test: Inhibition of [3H]dopamine uptake at the dopamine transporter in rat striatal tissue; assay type: functional, tissue-based, Striatum
Outline: (§1)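 Crude synaptosomes were made from rat striatum: homogenised in 0.32 M sucrose, spun at 800g for 10 min, then at 27000g for 20 min. They were resuspended in Krebs-Hepes (pH 7.35) containing NaCl, KCl, KH₂PO₄, CaCl₂, MgSO₄, Hepes, glucose, ascorbic acid and nialamide. Preincubated with compound for 10 min at 30 °C, then given [³H]dopamine for 10 min and filtered.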

[2] = target: Sodium-dependent dopamine transporter (Rattus norvegicus) (UniProt P23977); test: The ratio of uptake/binding at Dopamine transporter; assay type: functional
[3] = target: T1, Sodium-dependent dopamine transporter; test: Inhibition of [3H]WIN-35428 binding to the dopamine transporter in rat brain; assay type: tissue-based
Outline: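 Striatal tissue from male Sprague-Dawley rats (200-250 g), 0.1 mg original wet weight per tube. Nonspecific binding was defined with 30 µM (R)-(-)-cocaine. Stopped by filtration through polyethylenimine-soaked GF/B filters with three ice-cold buffer washes. Equilibrium binding analysis.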

[4] = target: T2, Sodium-dependent serotonin transporter (Rattus norvegicus, UniProt P31652); test: Compound was tested for inhibition of [3H]citalopram binding at the serotonin transporter in rat fore brain membranes; assay type: cell membranes, Membrane
[5] = target: Norepinephrine transporter (Rattus norvegicus) (UniProt Q9WTR4); test: Compound was tested for inhibition of [3H]-DMI binding at the Norepinephrine transporter in rat cortical membranes at (10e-5) M; assay type: cell membranes; conditions: Membrane; concentration not given here
[6] = target: T1, Sodium-dependent dopamine transporter; test: Compound was tested for inhibition of [3H]dopamine uptake at the dopamine transporter in rat […] tissue; assay type: tissue-based, Striatum; outline: as §1
[7] = target: T2, Sodium-dependent serotonin transporter; test: Compound was tested for inhibition of [3H]5-HT reuptake at Serotonin transporter
[8] = target: Norepinephrine transporter (Rattus norvegicus) (UniProt Q9WTR4); test: Compound was tested for inhibition of [3H]DMI binding at the Norepinephrine transporter in rat cortical membranes at (10e-5) M; assay type: cell membranes; conditions: Membrane; concentration not given here

T1 sequence (P23977 whole entry): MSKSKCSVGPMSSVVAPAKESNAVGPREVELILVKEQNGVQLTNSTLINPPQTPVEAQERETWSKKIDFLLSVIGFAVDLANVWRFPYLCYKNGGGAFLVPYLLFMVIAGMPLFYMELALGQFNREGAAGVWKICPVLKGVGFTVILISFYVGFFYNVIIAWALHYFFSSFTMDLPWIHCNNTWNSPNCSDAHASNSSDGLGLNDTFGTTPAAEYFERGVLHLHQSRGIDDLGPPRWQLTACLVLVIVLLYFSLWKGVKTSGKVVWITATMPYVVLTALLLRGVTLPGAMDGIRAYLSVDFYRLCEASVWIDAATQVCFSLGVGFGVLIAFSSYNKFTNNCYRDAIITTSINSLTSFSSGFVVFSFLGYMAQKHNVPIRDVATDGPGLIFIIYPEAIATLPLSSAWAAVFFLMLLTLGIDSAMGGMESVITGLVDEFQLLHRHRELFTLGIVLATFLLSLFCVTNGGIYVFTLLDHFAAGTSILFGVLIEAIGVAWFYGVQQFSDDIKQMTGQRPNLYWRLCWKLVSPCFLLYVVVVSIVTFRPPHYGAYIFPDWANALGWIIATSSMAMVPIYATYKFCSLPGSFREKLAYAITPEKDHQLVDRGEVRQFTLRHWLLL
Chain of Sodium-dependent dopamine transporter (Rattus norvegicus) (P23977 whole entry): as above
T2 sequence (P31652 whole entry): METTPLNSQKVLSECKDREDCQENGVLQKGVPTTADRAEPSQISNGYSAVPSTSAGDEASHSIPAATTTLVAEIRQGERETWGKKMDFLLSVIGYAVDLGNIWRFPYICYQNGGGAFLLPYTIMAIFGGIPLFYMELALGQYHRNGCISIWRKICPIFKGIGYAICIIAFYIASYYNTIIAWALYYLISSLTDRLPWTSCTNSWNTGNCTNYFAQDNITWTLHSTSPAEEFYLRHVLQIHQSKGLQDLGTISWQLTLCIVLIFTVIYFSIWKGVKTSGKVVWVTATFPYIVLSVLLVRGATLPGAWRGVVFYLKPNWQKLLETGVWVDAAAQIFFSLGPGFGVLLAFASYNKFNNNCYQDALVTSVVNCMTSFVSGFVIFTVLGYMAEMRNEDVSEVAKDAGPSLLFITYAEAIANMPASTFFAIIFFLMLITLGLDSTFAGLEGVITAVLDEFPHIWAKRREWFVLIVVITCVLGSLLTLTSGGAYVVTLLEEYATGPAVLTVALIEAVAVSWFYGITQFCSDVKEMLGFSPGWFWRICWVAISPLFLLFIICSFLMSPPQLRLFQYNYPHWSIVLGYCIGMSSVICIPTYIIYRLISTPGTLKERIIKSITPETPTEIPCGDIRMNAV
Chain of Norepinephrine transporter (Rattus norvegicus) (Q9WTR4 as listed by the source): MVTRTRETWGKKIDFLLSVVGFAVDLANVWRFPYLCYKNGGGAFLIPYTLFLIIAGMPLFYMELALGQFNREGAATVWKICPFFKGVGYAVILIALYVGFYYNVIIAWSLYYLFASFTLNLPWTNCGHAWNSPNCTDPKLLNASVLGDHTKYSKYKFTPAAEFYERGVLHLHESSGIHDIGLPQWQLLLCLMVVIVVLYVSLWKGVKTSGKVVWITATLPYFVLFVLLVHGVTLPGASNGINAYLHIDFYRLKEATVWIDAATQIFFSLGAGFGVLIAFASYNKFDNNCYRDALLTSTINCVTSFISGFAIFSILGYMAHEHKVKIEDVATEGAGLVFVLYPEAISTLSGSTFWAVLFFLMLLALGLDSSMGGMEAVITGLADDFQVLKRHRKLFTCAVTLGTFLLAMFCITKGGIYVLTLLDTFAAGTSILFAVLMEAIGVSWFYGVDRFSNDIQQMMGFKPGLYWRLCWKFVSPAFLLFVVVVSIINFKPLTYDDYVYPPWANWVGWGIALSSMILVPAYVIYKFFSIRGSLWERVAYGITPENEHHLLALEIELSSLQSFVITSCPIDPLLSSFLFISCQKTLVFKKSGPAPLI

SMILES | IC50 [1] [nM] | Uptake/Binding ratio [2] | IC50 [3] [nM] | IC50 [4] [nM] | inhibition [5] [%] | IC50 [6] [nM] | IC50 [7] [nM] | inhibition [8] [%]
OC1(c2cccc(F)c2)c2ccccc2C2=NCCCN21 (stereo not given) | 3.1 | 1.6 | 2 |  |  |  |  | 
OC1(c2ccccc2Cl)c2ccccc2C2=NCCN21 (stereo not given) | 770 | 2.6 | 294 |  |  |  |  | 
OC1(c2ccc(Cl)cc2)c2cc(F)ccc2C2=NCCN21 (stereo not given) | 15 | 2.3 | 6.5 |  |  |  |  | 
CC1(C)CN=C2c3ccccc3C(O)(c3ccc(Cl)cc3)N2C1 (stereo not given) | 1.7 | 0.3 | 6.3 |  |  |  |  | 
OC1(c2ccc(Cl)cc2)c2ccccc2C2=NCCCCN21 (stereo not given) | 3.4 | 2.3 | 1.5 | 1250 |  |  |  | 
OC1(c2ccc(F)cc2)c2cc(Cl)ccc2C2=NCCN21 (stereo not given) | 53 | 1 | 52.8 |  |  |  |  | 
OC1(c2ccccc2)c2c(Cl)cccc2C2=NCCN21 (stereo not given) | 58 |  | 57.2 |  |  |  |  | 
OC1(c2cccc(Cl)c2)c2ccccc2C2=NCCN21 (stereo not given) | 9.2 | 2.1 | 4.3 |  |  |  |  | 
OC1(c2ccc(I)cc2)c2ccccc2C2=NCCN21 (stereo not given) | 14 | 0.8 | 17.2 |  |  |  |  | 
OC1(c2cccc(Cl)c2)c2ccccc2C2=NCCCN21 (stereo not given) | 1.3 | 1.3 | 1 |  |  |  |  | 
OC1(c2ccccc2)c2ccccc2C2=NCCCCN21 (stereo not given) | 11 | 2 | 5.9 |  |  |  |  | 
OC1(c2ccc(Cl)cc2)c2cc(Cl)c(Cl)cc2C2=NCCN21 (stereo not given) |  |  | 13.6 |  |  |  |  | 
OC1(c2ccccc2)c2ccccc2C2=NCCN21 (stereo not given) | 124 | 1.9 | 66 |  |  |  |  | 
OC1(c2ccc(F)cc2)c2ccccc2C2=NCCCN21 (stereo not given) | 8.5 |  | 3.2 |  |  |  |  | 
OC1(c2ccc(Cl)c(Cl)c2)c2ccccc2C2=NCCN21 (stereo not given) | 1.4 | 0.6 | 2.5 |  |  |  |  | 
OC1(c2ccc(Cl)cc2)c2ccccc2C2=NCCCN21 (stereo not given) | 1.4 | 0.8 | 1.7 | 1040 | 62.8 |  |  | 
OC1(c2ccccc2F)c2ccccc2C2=NCCCN21 (stereo not given) | 89 | 3.8 | 23.2 |  |  |  |  | 
CC1(C)CN2C(=N1)c1ccccc1C2(O)c1ccc(Cl)cc1 (stereo not given) |  |  | 50.4 |  |  | 106 |  | 
OC1(c2ccccc2)c2cc(Cl)ccc2C2=NCCN21 (stereo not given) | 55 | 0.6 | 86.4 |  |  |  |  | 
OC1(c2ccccc2)c2ccccc2C2=NCCCN21 (stereo not given) | 18 | 3.1 | 5.8 |  |  |  |  | 
OC1(c2ccccc2)c2cc(F)ccc2C2=NCCN21 (stereo not given) | 78 | 2.6 | 29.7 |  |  |  |  | 
OC1(c2ccc(Cl)cc2Cl)c2ccccc2C2=NCCN21 (stereo not given) | 92 | 1.2 | 76.5 |  |  |  |  | 
OC1(c2ccc(Br)cc2)c2ccccc2C2=NCCN21 (stereo not given) | 8.6 | 3.3 | 2.6 |  |  |  |  | 
OC1(c2ccc(Cl)cc2)c2ccccc2C2=NCCN21 (stereo not given) [MAZINDOL] |  |  |  |  |  |  | 231 | 60
OC1(c2ccc(F)cc2)c2ccccc2C2=NCCN21 (stereo not given) | 25.4 | 1.9 | 13.3 |  |  |  |  | 
OC1(c2ccc(Cl)c(Cl)c2)c2ccccc2C2=NCCCCN21 (stereo not given) | 0.26 | 0.2 | 1.7 |  |  |  |  | 
